{
  "source": "ChEMBL document CHEMBL3124822",
  "about": "“Discovery of a rapidly metabolized, long-acting β(2) adrenergic receptor agonist with a short onset time incorporating a sulfone group suitable for once-daily dosing” (J Med Chem, 2014)",
  "key": {"Cavia porcellus [1]": {"system": "Cavia porcellus", "assay": "Bronchodilatory activity in guinea pig assessed as duration of action of inhibition of histamine-induced bronchoconstriction at 10 times EC90 administered via nebulization 2 mins prior to histamine challenge", "assay_type": "functional", "method_in_brief": "(§1)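 Conscious guinea pigs, n = 24 per group, given test agonist as a nebulized solution in dimethylacetamide–saline vehicle (2 min nebulization) before histamine (10 mM, nebulized 1.3 min) in a whole-body plethysmograph. PenH recorded for 15 min as index of airway obstruction. Dose expressed as nebulizer concentration; duration taken as time to 50% recovery.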"}, "L5178Y": {"system": "L5178Y", "assay": "Genotoxicity against mouse L5178Y cells", "assay_type": "toxicity, cell-based", "method_in_brief": "(§2)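 Acetate and 4-biphenylsulfonate salts screened in Ames and mouse lymphoma L5178Y assays, with and without a rat liver metabolic activation system.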"}, "[2]": {"assay": "Ratio of drug uptake from blood to plasma in rat", "assay_type": "ADME", "method_in_brief": "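In vitro partitioning of the compound into the cellular fraction of rat, dog and human blood, reported as the blood:plasma ratio.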"}, "Cavia porcellus [3]": {"system": "Cavia porcellus", "assay": "Bronchodilatory activity in guinea pig assessed as inhibition of histamine-induced bronchoconstriction administered via nebulization 2 mins prior to histamine challenge", "assay_type": "functional", "method_in_brief": "as §1"}, "Cytochrome P450 2C19": {"target": "Cytochrome P450 2C19 (Homo sapiens, UniProt P33261)", "sequence (P33261 whole entry, canonical isoform)": "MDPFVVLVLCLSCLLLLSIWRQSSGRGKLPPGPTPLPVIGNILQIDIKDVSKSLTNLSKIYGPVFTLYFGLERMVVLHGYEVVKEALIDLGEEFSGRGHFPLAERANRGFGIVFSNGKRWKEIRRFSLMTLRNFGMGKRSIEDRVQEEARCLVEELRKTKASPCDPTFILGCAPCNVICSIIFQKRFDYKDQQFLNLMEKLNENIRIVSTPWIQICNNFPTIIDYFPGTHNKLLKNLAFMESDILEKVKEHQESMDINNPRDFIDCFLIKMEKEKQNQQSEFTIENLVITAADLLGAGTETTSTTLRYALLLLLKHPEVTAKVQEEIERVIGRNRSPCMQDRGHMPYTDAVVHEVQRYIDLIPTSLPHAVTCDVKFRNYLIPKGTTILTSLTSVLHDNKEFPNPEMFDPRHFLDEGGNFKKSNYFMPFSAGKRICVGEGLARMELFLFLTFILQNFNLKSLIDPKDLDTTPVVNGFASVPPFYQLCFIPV", "assay": "Inhibition of human CYP2C19 expressed in Escherichia coli", "assay_type": "ADME", "method_in_brief": "(§3)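 Human CYP isoforms expressed in E. coli; IC50 from n = 3. Probe substrates diethoxyfluorescein and 7-benzyloxyquinoline are stated for CYP3A4.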"}, "[4]": {"assay": "Oral absorption in Han Wistar rat at 2 mg/kg up to 7 hrs by LC-MS/MS analysis", "assay_type": "ADME, organism-based", "set-up": "dose 2 mg/kg", "conditions": "in vivo, read-out: Fa; call rule not given here", "method_in_brief": "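Rat oral absorption from hepatic portal vein plasma, corrected for systemic circulation levels, after β-glucuronidase treatment of samples (deconjugated HPV model). Expressed as h·ng/mL.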"}, "[5]": {"assay": "Plasma clearance in Han Wistar rat at 0.25 mg/kg, iv up to 7 hrs by LC-MS/MS analysis", "assay_type": "ADME, organism-based", "set-up": "dose 0.25 mg/kg, route intravenous", "method_in_brief": "(§4)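 Han Wistar rats dosed 0.25 mg/kg intravenously; plasma sampled at various times up to 7 h postdose. Clearance expressed as percentage of liver blood flow.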"}, "[6]": {"target": "Beta-2 adrenergic receptor (Homo sapiens, UniProt P07550)", "sequence (P07550 whole entry)": "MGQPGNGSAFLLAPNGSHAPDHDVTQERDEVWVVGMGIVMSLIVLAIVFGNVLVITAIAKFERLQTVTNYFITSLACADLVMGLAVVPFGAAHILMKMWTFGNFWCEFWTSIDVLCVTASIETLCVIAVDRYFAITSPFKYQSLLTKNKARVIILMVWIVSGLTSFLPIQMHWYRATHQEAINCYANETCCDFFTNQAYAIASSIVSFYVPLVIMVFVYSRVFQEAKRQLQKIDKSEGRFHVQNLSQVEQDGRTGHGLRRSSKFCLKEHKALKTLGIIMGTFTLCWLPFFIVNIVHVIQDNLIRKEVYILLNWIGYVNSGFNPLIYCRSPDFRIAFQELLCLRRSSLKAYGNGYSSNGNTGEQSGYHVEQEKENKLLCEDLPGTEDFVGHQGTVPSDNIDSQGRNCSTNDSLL", "assay": "Agonist activity at human beta2 adrenoceptor transfected in CHO cells assessed as cyclic AMP accumulation after 45 mins by fluorescence polarization assay", "assay_type": "functional, cell-based"}, "Hepatocyte [7]": {"system": "Hepatocyte", "assay": "Drug metabolism in human hepatocytes assessed as metabolite M15 formation at 12.5 uM after 2 hrs by LC-MS/MS analysis", "assay_type": "ADME, cell-based", "method_in_brief": "(§5)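 Human hepatocytes incubated with substrate at 12.5 μM for 2 h. Products characterized by LC–MS/MS on a C18 column, 5–95% acetonitrile gradient in water with 0.1% formic acid over 8 min. Metabolites numbered by elution order. Abundance is semiquantitative from peak heights (low/medium/high), assuming equal analyte response.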"}, "[8]": {"assay": "Oral bioavailability in Han Wistar rat at 2 mg/kg up to 7 hrs by LC-MS/MS analysis", "assay_type": "ADME, organism-based", "conditions": "in vivo"}, "Cavia porcellus [9]": {"system": "Cavia porcellus", "assay": "Bronchodilatory activity in guinea pig assessed as inhibition of histamine-induced bronchoconstriction administered via nebulization 2 mins prior to histamine challenge relative to salmeterol acetate", "assay_type": "functional", "method_in_brief": "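Conscious guinea pigs (n = 24 per group) in a whole-body plethysmograph; agonist given by 2 min nebulization before challenge with nebulized histamine (10 mM, 1.3 min). Enhanced pause (PenH) was recorded for 15 min as the index of airway obstruction. Potency was expressed as EC90 by nebulizer concentration and compared with salmeterol acetate.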"}, "Salmonella typhimurium": {"system": "Salmonella typhimurium", "assay": "Genotoxicity in Salmonella typhimurium by Ames assay in presence of rat liver metabolic activation system", "assay_type": "toxicity, organism-based", "conditions": "salmonella enterica subsp. enterica serovar typhimurium", "method_in_brief": "as §2"}, "Cytochrome P450 3A4 [10]": {"target": "T1, Cytochrome P450 3A4 (Homo sapiens, UniProt P08684)", "T1 sequence (P08684 whole entry)": "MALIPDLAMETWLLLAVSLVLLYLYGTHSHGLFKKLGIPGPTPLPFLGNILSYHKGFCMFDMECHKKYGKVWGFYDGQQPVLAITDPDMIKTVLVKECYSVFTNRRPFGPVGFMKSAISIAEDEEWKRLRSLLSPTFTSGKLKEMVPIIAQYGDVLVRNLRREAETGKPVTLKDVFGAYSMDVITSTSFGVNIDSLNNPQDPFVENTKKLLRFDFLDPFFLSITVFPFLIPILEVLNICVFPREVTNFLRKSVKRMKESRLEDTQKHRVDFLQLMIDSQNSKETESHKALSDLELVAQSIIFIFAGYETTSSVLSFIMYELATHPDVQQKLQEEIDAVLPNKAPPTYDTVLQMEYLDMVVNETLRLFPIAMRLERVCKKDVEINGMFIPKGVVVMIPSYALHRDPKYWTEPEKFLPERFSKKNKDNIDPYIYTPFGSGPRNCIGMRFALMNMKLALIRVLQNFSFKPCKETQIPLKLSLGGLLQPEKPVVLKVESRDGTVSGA", "assay": "Inhibition of human CYP3A4 expressed in Escherichia coli using diethoxyfluorescein as substrate", "assay_type": "ADME", "method_in_brief": "as §3"}, "[11]": {"assay": "Half life in Han Wistar rat at 0.25 mg/kg, iv up to 7 hrs by LC-MS/MS analysis", "assay_type": "ADME, organism-based", "set-up": "dose 0.25 mg/kg, route intravenous", "conditions": "in vivo", "method_in_brief": "as §4"}, "Hepatocyte [12]": {"system": "Hepatocyte", "assay": "Drug metabolism in human hepatocytes assessed as metabolite M10 formation at 12.5 uM after 2 hrs by LC-MS/MS analysis", "assay_type": "ADME, cell-based", "method_in_brief": "as §5"}, "Cytochrome P450 3A4 [13]": {"target": "T1, Cytochrome P450 3A4", "assay": "Inhibition of human CYP3A4 expressed in Escherichia coli using 7-benzyloxyquinoline as substrate", "assay_type": "ADME", "method_in_brief": "as §3"}, "[14]": {"assay": "Plasma protein binding in human", "assay_type": "ADME, cell-free", "conditions": "read-out: PPB (converted)"}, "Hepatocyte [15]": {"system": "Hepatocyte", "assay": "Drug metabolism in human hepatocytes assessed as metabolite M1 formation at 12.5 uM after 2 hrs by LC-MS/MS analysis", "assay_type": "ADME, cell-based", "method_in_brief": "as §5"}, "Cytochrome P450 2C9": {"target": "Cytochrome P450 2C9 (Homo sapiens, UniProt P11712)", "sequence (P11712 whole entry)": "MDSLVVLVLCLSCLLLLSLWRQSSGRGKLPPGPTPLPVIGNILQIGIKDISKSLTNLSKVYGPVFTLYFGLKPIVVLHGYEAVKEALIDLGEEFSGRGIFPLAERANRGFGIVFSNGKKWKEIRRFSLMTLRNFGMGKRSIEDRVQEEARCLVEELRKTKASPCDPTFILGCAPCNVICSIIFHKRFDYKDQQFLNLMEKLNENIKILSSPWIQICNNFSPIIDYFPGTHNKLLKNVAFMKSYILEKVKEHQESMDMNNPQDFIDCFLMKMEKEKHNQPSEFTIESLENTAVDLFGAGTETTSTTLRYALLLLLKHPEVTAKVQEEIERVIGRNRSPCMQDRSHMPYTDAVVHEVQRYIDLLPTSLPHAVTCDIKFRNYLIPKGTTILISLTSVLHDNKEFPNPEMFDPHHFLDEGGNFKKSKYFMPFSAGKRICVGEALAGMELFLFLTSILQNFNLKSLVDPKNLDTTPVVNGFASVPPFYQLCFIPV", "assay": "Inhibition of human CYP2C9 expressed in Escherichia coli", "assay_type": "ADME", "method_in_brief": "as §3"}, "[16]": {"assay": "Plasma protein binding in dog", "assay_type": "ADME, cell-free, Canis lupus familiaris", "conditions": "read-out: PPB (converted)"}, "Cytochrome P450 2D6": {"target": "Cytochrome P450 2D6 (Homo sapiens, UniProt P10635)", "sequence (P10635 whole entry)": "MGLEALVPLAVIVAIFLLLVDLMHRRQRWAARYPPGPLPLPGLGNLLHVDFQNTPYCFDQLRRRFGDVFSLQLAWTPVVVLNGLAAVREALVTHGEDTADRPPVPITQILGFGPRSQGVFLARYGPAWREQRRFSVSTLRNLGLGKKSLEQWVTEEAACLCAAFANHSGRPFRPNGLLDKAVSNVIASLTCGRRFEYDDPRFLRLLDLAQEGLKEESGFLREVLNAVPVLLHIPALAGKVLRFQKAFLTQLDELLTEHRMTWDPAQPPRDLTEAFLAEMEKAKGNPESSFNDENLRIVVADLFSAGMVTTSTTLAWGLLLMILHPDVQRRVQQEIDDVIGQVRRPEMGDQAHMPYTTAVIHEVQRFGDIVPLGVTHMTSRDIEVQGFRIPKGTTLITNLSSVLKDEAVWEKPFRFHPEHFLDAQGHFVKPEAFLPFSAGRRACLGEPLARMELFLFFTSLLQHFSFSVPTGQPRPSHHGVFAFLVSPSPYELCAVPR", "assay": "Inhibition of human CYP2D6 expressed in Escherichia coli", "assay_type": "ADME", "method_in_brief": "as §3"}, "Liver microsome [17]": {"system": "Liver microsome", "assay": "Clearance in dog liver microsomes", "assay_type": "ADME, Canis lupus familiaris", "method_in_brief": "(§6)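 Compound incubated with liver microsomes; in vitro metabolic clearance expressed as (mL/min)/g liver.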"}, "[18]": {"target": "Beta-1 adrenergic receptor (Homo sapiens, UniProt P08588)", "sequence (P08588 whole entry)": "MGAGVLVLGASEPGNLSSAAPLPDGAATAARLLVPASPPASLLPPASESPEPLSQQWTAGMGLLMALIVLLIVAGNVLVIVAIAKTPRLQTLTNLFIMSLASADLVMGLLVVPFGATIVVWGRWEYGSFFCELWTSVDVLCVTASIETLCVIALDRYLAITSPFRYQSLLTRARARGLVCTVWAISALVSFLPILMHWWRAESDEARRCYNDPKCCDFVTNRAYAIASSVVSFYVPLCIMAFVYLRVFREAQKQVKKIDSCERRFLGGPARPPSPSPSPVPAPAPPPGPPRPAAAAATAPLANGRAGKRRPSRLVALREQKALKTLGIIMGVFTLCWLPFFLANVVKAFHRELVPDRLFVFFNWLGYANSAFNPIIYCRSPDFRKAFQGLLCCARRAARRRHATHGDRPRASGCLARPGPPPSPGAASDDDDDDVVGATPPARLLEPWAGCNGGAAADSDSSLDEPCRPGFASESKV", "assay": "Agonist activity at human beta1 adrenoceptor transfected in CHO cells assessed as cyclic AMP accumulation after 45 mins by fluorescence polarization assay", "assay_type": "cell-based"}, "Hepatocyte [19]": {"system": "Hepatocyte", "assay": "Drug metabolism in human hepatocytes assessed as metabolite M12 formation at 12.5 uM after 2 hrs by LC-MS/MS analysis", "assay_type": "ADME, cell-based", "method_in_brief": "as §5"}, "Hepatocyte [20]": {"system": "Hepatocyte", "assay": "Drug metabolism in human hepatocytes assessed as metabolite M11 formation at 12.5 uM after 2 hrs by LC-MS/MS analysis", "assay_type": "ADME, cell-based", "method_in_brief": "as §5"}, "Hepatocyte [21]": {"system": "Hepatocyte", "assay": "Drug metabolism in human hepatocytes assessed as metabolite M13 formation at 12.5 uM after 2 hrs by LC-MS/MS analysis", "assay_type": "ADME, cell-based", "method_in_brief": "as §5"}, "Liver microsome [22]": {"system": "Liver microsome", "assay": "Clearance in human liver microsomes", "assay_type": "ADME", "method_in_brief": "as §6"}, "[23]": {"assay": "Volume of distribution at steady state in Han Wistar rat at 0.25 mg/kg, iv up to 7 hrs by LC-MS/MS analysis", "assay_type": "ADME, organism-based", "set-up": "dose 0.25 mg/kg, route intravenous", "conditions": "in vivo, read-out: Vdss", "method_in_brief": "as §4"}, "[24]": {"assay": "Binding affinity to guinea pig sigma receptor", "set-up": "species or system Cavia porcellus"}, "[25]": {"assay": "Oral bioavailability in beagle dog at 0.25 mg/kg up to 8 hrs by LC-MS/MS analysis", "assay_type": "ADME, organism-based, Canis lupus familiaris", "conditions": "in vivo", "method_in_brief": "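Beagle dogs dosed 0.25 mg/kg orally, with 0.05 mg/kg iv reference arm; plasma collected at various time points up to 8 h postdose.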"}, "Cavia porcellus [26]": {"system": "Cavia porcellus", "assay": "Bronchodilatory activity in guinea pig assessed as duration of action of inhibition of histamine-induced bronchoconstriction at EC90 administered via nebulization 2 mins prior to histamine challenge", "assay_type": "functional", "method_in_brief": "as §1"}, "Hepatocyte [27]": {"system": "Hepatocyte", "assay": "Drug metabolism in human hepatocytes assessed as metabolite M2 formation at 12.5 uM after 2 hrs by LC-MS/MS analysis", "assay_type": "ADME, cell-based", "method_in_brief": "as §5"}, "[28]": {"assay": "Half life in beagle dog at 0.05 mg/kg, iv up to 8 hrs by LC-MS/MS analysis", "assay_type": "ADME, organism-based, Canis lupus familiaris", "set-up": "dose 0.05 mg/kg, route intravenous", "conditions": "in vivo", "method_in_brief": "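Beagle dogs dosed 0.05 mg/kg intravenously; plasma collected at various time points up to 8 h postdose.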"}},
  "data": [
    {"compound": "CC(=O)O.O=S(=O)(c1cccc(CCCCOCCCCCCNC[C@H](O)c2ccc(O)c(CO)c2)c1)C1CCCC1", "values": [
      {"measurement": "Time", "setting": "Cavia porcellus [1]", "result": ">24", "unit": "h"},
      {"measurement": "Activity", "setting": "L5178Y", "result": "Non-toxic"},
      {"measurement": "blood plasma ratio", "setting": "[2]", "result": 1.3},
      {"measurement": "EC90", "setting": "Cavia porcellus [3]", "result": 10, "unit": "µM"},
      {"measurement": "IC50", "setting": "Cytochrome P450 2C19", "result": "> 10", "unit": "µM"},
      {"measurement": "AUC at 7 h", "setting": "[4]", "result": 15.9, "unit": "ng·h/mL"},
      {"measurement": "clearance", "setting": "[5]", "result": 53, "unit": "mL/min/kg"},
      {"measurement": "EC50", "setting": "[6]", "result": 0.002, "unit": "µM"},
      {"measurement": "Drug metabolism", "setting": "Hepatocyte [7]", "result": "Active"},
      {"measurement": "bioavailability", "setting": "[8]", "result": "< 2", "unit": "%"},
      {"measurement": "fold change (FC)", "setting": "Cavia porcellus [9]", "result": 5},
      {"measurement": "Activity", "setting": "Salmonella typhimurium", "result": "Non-toxic"},
      {"measurement": "IC50", "setting": "Cytochrome P450 3A4 [10]", "result": 1.6, "unit": "µM"},
      {"measurement": "half-life", "setting": "[11]", "result": 30, "unit": "min"},
      {"measurement": "Drug metabolism", "setting": "Hepatocyte [12]", "result": "Active"},
      {"measurement": "IC50", "setting": "Cytochrome P450 3A4 [13]", "result": 3.8, "unit": "µM"},
      {"measurement": "fraction unbound", "setting": "[14]", "result": 0.02},
      {"measurement": "Drug metabolism", "setting": "Hepatocyte [15]", "result": "Active"},
      {"measurement": "IC50", "setting": "Cytochrome P450 2C9", "result": "> 10", "unit": "µM"},
      {"measurement": "fraction unbound", "setting": "[16]", "result": 0.03},
      {"measurement": "IC50", "setting": "Cytochrome P450 2D6", "result": 6.4, "unit": "µM"},
      {"measurement": "CLH", "setting": "Liver microsome [17]", "result": 5, "unit": "mL/min/g"},
      {"measurement": "EC50", "setting": "[18]", "result": 0.501, "unit": "µM"},
      {"measurement": "Drug metabolism", "setting": "Hepatocyte [19]", "result": "Active"},
      {"measurement": "Drug metabolism", "setting": "Hepatocyte [20]", "result": "Active"},
      {"measurement": "Drug metabolism", "setting": "Hepatocyte [21]", "result": "Active"},
      {"measurement": "CLH", "setting": "Liver microsome [22]", "result": 8, "unit": "mL/min/g"},
      {"measurement": "Vd", "setting": "[23]", "result": 1.1, "unit": "L/kg"},
      {"measurement": "pIC50", "setting": "[24]", "result": 6.8},
      {"measurement": "bioavailability", "setting": "[25]", "result": 3, "unit": "%"},
      {"measurement": "Time", "setting": "Cavia porcellus [26]", "result": 20, "unit": "h"},
      {"measurement": "Drug metabolism", "setting": "Hepatocyte [27]", "result": "Active"},
      {"measurement": "half-life", "setting": "[28]", "result": 24, "unit": "min"}
    ]}
  ]
}
